Data taken from paper PMC411066 (BMC Medicine, 2004).
“And” between values parts separate entries of the source, which are not always exact repeats. Equal entries are not always repeated.

Legend:
[1] = Serum digoxin; format: in vivo, human
Method in brief: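 Trough serum samples at steady state from 618 digoxin-monitoring patients, assayed by fluorescence polarization immunoassay. Orally given comedications were classed as P-gp inhibitors by PubMed search: Class I, documented in vivo effect on digoxin kinetics; Class II, in vitro inhibition only. Means ± SE from a General Linear Model adjusted for age, sex, digoxin dose and total prescribed drugs, covariates at their means.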

[2] = test system: P-gp; details: cited from earlier work

SMILES	Adjusted S-digoxin mean ± SE ([1]; patients taking one Class I P-gp inhibitor, N = 96) [nmol/L]	Adjusted S-digoxin mean ± SE ([1]; patients taking one P-gp inhibitor, N = 204, multivariate) [nmol/L]	S-digoxin with Class II P-gp inhibitors compared with no P-gp inhibitors ([1]; patients taking one or two Class II P-gp inhibitors, differences not significant in the multivariate model)	Adjusted S-digoxin mean ± SE ([1]; patients taking three P-gp inhibitors, N = 8, multivariate) [nmol/L]	Adjusted S-digoxin mean ± SE ([1]; patients taking two Class I P-gp inhibitors, N = 17)	Adjusted S-digoxin mean ± SE ([1]; patients taking two P-gp inhibitors, N = 78, multivariate) [nmol/L]	S-digoxin mean ± SE ([1]; patients with concomitant P-gp inhibitors, all patients on spironolactone excluded) [nmol/L]	Adjusted S-digoxin mean ± SE ([1]; patients with ≥ 1 P-gp inhibitor, N = 290, adjusted for age, sex, digoxin dose and total number of prescribed drugs) [nmol/L]	In vitro P-gp inhibition [2]
C[C@H]1O[C@@H](O[C@H]2[C@@H](O)C[C@H](O[C@H]3[C@@H](O)C[C@H](O[C@H]4CC[C@@]5(C)[C@H](CC[C@@H]6[C@@H]5C[C@@H](O)[C@]5(C)[C@@H](C7=CC(=O)OC7)CC[C@]65O)C4)O[C@@H]3C)O[C@@H]2C)C[C@H](O)[C@@H]1O [digoxin]	1.65 ± 0.07	1.51 ± 0.05	tended to have elevated S-digoxin levels	2.00 ± 0.25	1.83 ± 0.07 nmol/L and 1.83 ± 0.17 nmol/L	1.59 ± 0.08	1.46 ± 0.05	1.55 ± 0.04	
CC[C@H](C)C(=O)O[C@H]1C[C@H](O)C=C2C=C[C@H](C)[C@H](CC[C@@H](O)C[C@@H](O)CC(=O)O)[C@H]21 [pravastatin]									not an in vitro P-gp inhibitor
